Rows were chosen to be rich in hits. Some 3.7% of all compounds tested hit in one or more screens of this group.
hERG protect: compounds protecting human hERG from proarrhythmic drug block | Q12809 | CHO-hERG, FluxOR thallium flux, dofetilide IC70 present | activation (rescue from dofetilide block), less the hit threshold, % at 10 µM | AID 1511 | hit rate 0.51% among 310,000;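 active = activation above the mean of controls blocked by dofetilide plus 5 SD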;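 note: thallium influx through hERG after potassium depolarization seen as dye fluorescence rise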
Kir21 block: inhibitors of mouse Kir2.1 inward-rectifier potassium channel; P35561; HEK293-Kir2.1, FluxOR thallium flux fluorescence; hits give low values; AID 1672; B-score at 10 µM; hit rate 0.85% among 310,000;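 active = fluorescence ratio B-score at or below minus 3 SD of library scores, with starting-brightness B-score within 2 SD, cut at about -4.2 in these data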;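 note: channel flux triggered by added potassium and thallium sulfate stimulus; B-score of peak minus minimum fluorescence over baseline after thallium stimulus; more negative B-score means stronger Kir2.1 block with less thallium influx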
KCNK3 block: human KCNK3 channel inhibition, primary screen; O14649; hit rate 0.84% among 340,000; CHO-KCNK3 thallium flux, FluxOR fluorescence; hits give low values; B-score at 10 µM;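 active = B-score under library mean minus 4 SD, starting fluorescence ratio at most library mean plus 5 SD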;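 note: more negative B-score means stronger inhibition of thallium flux through KCNK3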
KCNQ1 block: blocks the human KCNQ1 potassium channel. CHO-K1 KCNQ1, FluxOR thallium flux fluorescence; hits give high values. B-score at 10 µM. hit rate 1.3% among 310,000. AID 2642;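 active = compounds whose thallium flux B-score, printed positive for inhibition, exceeds three library SD while starting fluorescence stays within three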;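 note: channel opened by potassium depolarization with thallium stimulus after 20 min compound exposure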
Target sequence (P51787 whole entry, looked up): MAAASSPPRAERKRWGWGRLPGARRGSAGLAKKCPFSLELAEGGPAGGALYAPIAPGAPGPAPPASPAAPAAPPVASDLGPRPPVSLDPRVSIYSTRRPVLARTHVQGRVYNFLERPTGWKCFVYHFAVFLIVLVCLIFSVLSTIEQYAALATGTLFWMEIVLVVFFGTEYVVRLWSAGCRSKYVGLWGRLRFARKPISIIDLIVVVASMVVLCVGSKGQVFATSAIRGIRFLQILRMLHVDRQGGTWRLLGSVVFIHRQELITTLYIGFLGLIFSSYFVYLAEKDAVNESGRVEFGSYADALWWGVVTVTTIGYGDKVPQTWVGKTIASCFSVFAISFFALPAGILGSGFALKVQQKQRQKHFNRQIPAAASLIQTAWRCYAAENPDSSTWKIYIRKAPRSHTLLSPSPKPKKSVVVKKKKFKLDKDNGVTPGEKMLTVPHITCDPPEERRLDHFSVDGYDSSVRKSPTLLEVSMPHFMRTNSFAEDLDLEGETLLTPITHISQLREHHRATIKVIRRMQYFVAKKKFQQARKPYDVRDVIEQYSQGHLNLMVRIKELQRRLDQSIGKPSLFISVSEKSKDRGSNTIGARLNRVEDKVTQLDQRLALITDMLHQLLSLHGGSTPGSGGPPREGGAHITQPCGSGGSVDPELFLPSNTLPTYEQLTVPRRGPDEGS
KCNQ1 act: potentiates or activates the human KCNQ1 potassium channel; P51787; CHO-K1 KCNQ1, thallium flux FluxOR fluorescence; hits give high values; B-score at 10 µM; hit rate 0.35% among 310,000;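 active = fluorescence ratio B-score, a plate-corrected score, at least three library SD, with initial intensity B-score within 5 SD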
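assay system = KCNQ1-transfected CHO-K1 cells | medium = assay buffer with matched DMSO | probe or stimulus = depolarizing K+/Tl+ stimulus, K2SO4 and Tl2SO4 each 12.5 mM in 5x stock | dosing = single dose | incubation = dye 90 min, compound 20 min, room temperature | detection = kinetic FluxOR fluorescence, 10 s baseline plus 110 s post-stimulus | evaluation = ratio B score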
KCNK9 block: inhibitors of human KCNK9 two-pore domain potassium channel; Q9NPC2; HEK293 KCNK9, FluxOR thallium flux fluorescence; hits give low values; B-score at 10 µM; hit rate 1.2% among 310,000;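 active = ratio B-score over 3 SD below the library mean, with starting fluorescence within 5 SD of its mean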;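 note: negative B-score means less thallium flux so channel inhibition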
Each line names hits and unclear results; the compound was inactive in the other large screens.

Cc1ccc(CNC(=O)c2ccc(N3CCc4ccccc43)c([N+](=O)[O-])c2)cc1	Kir21 block -6.5
COC(=O)c1ccc(-c2csc(NC(=O)C3=COCCO3)n2)cc1	none
Cc1ccccc1CSc1nnc(-c2ccco2)n1Cc1ccco1	Kir21 block -8.15
O=C(NCCc1ccccc1)C1(S(=O)(=O)c2ccc(Cl)cc2)CC1	none
CCC(C(=O)Nc1cc(F)ccc1F)n1nc(C)c2c(C)n(-c3ccc(C)cc3)nc2c1=O (stereo unspecified)	none
COc1ccc(NC2CCCN(C(=O)c3ccc(C(C)=O)s3)C2)cc1 (stereo unspecified)	none
O=C(Cc1cccs1)Nc1cccc(-c2nc3cc4ccccc4cc3[nH]2)c1	KCNQ1 block 9
O=P(CCCCCCCCCP(=O)(c1ccccc1)c1ccccc1)(c1ccccc1)c1ccccc1	KCNK9 block -7.22
CCOC(=O)c1sc2nccc(N(C)C)c2c1N=CNOCc1ccccc1	none (no result: hERG protect, Kir21 block, KCNQ1 block, KCNQ1 act, KCNK9 block)
CCCn1nc([N+](=O)[O-])c(C(C#N)c2nc3ccccc3o2)c(Cl)c1=O (stereo unspecified)	KCNQ1 block 6
C=CCN1C(=O)/C(=C/c2ccc(OC(C)=O)c(OCC)c2[N+](=O)[O-])SC1=S	KCNQ1 block 12
COc1ccc(S(=O)(=O)N2CCC(C(=O)NC3CCCCC3)CC2)cc1C	none
Oc1ccccc1N=N/C(=N/Nc1ccccc1O)c1ccccc1	none
Cc1cc(C)c(OCC(=O)Nc2cccc(NC(=O)c3ccco3)c2)c(Br)c1	KCNK9 block -7.9
CCCn1c2ccccc2c2cnn(CC(=O)NCCCN3CCCCC3)c(=O)c21	none
CC(=O)c1c(O)cc(C)n(-c2ccc(F)cc2)c1=O	KCNQ1 act 8
COc1ccc(/C=N/n2c(C)cc(C)c(C(N)=O)c2=O)cc1	hERG protect 6.5
Cc1ccc(C2SCCN2C(=O)c2ccc([N+](=O)[O-])cc2)cc1 (stereo unspecified)	Kir21 block -6.53
Cc1cc(C(F)F)n2nc(C(=O)Nc3cccc(S(=O)(=O)N4CCOCC4)c3)nc2n1	none
Cc1cc(C)n(-c2ccc(C(=O)NCC(c3ccco3)N3CCCC3)cc2)n1 (stereo unspecified)	none (no result: hERG protect, Kir21 block, KCNQ1 block, KCNQ1 act, KCNK9 block)
Cc1cc(C(=O)NC2CCCc3c2cnn3-c2ccc(C(C)(C)C)cc2)nn1C (stereo unspecified)	KCNQ1 block 8
O=C1/C(=C/c2ccc([N+](=O)[O-])cc2)CCC1C1CCCC1 (stereo unspecified)	none
CCC1(c2ccc(Cl)cc2)NC(=S)N(c2ccc(C)c(C)c2)N1 (stereo unspecified)	hERG protect 68.3, KCNQ1 act 103
CC(=O)Nc1cc2c(c([N+](=O)[O-])c1C)C(C)(C)CC2(C)C	none (no result: hERG protect, Kir21 block, KCNQ1 block, KCNQ1 act, KCNK9 block)
COc1ccc(C(=O)NC(=S)NNC(=O)c2ccc(C)cc2)cc1	KCNQ1 act 13
NS(=O)(=O)c1cccc(NC(=O)COC(=O)CCN2C(=O)c3ccccc3C2=O)c1	none (no result: hERG protect, Kir21 block, KCNQ1 block, KCNQ1 act, KCNK9 block)
CC(=O)Nc1ccc(S(=O)(=O)N2CCN(c3cc(C)nc4ccccc34)CC2)cc1	none
Cc1ccc(Cl)cc1N1CCN(C(=O)c2ccc(CN3CCOCC3)cc2)CC1	none
O=C(c1ccc(-c2ccc(Cl)cc2)o1)N1CCN(c2ccc([N+](=O)[O-])cc2Cl)CC1	KCNQ1 block 7
O=C(Nc1cc([N+](=O)[O-])ccc1O)c1cccc([N+](=O)[O-])c1	KCNQ1 block 7
O=C(Nc1ccccc1Sc1ccccc1)C1CCCO1 (stereo unspecified)	Kir21 block -4.8
C=CCn1c(O)c(N=NC(=S)Nc2ccccc2F)c2cc(S(=O)(=O)N3CCOCC3)ccc21	hERG protect 5.9, KCNQ1 act 10
CN(C)CC(CCC(CN(C)C)C(=O)c1ccccc1)C(=O)c1ccccc1 (stereo unspecified)	KCNQ1 act 20
Cc1[nH][nH]c(=O)c1C(c1ccc(-c2cccc(C(=O)O)c2)o1)c1c(C)[nH][nH]c1=O	none
CN(C)CCOC(=O)c1ccc2c(c1)S(=O)(=O)c1ccccc1C2=O	none
COc1cccc(CNC(=O)c2cc3oc4ccccc4c3n2C)c1OC	none
CCCS(=O)(=O)N1CCN(Cc2ccc3c(c2)c2ccccc2n3CC)CC1	Kir21 block -5.92
COc1ccccc1N1CCN(C(=O)c2ccccc2N(C)S(=O)(=O)c2ccc(C)cc2)CC1	none
CCC1=NN2C(=N)/C(=C\c3cccn3-c3ccc(C)c(C)c3)C(=O)N=C2S1	none
CC1(C)C(=O)Nc2ccccc2N1C(=O)COC(=O)c1ccc(NC(N)=O)cc1	none (no result: hERG protect, Kir21 block, KCNQ1 block, KCNQ1 act, KCNK9 block)
C/C(=N\NS(=O)(=O)c1ccc(C(C)(C)C)cc1)c1ccccc1	KCNQ1 block 6
COc1ccc(C2CC(c3ccc([N+](=O)[O-])cc3)=NN2C(=O)c2ccccc2)cc1OC (stereo unspecified)	KCNK9 block -7
Cc1ccc2nc(COC(=O)c3ccc(Cl)nc3)cc(=O)n2c1	none (no result: hERG protect, Kir21 block, KCNQ1 block, KCNQ1 act, KCNK9 block)
CC(OC(=O)c1ccccc1)C(=O)NCc1ccco1 (stereo unspecified)	none (no result: hERG protect, Kir21 block, KCNQ1 block, KCNQ1 act, KCNK9 block)
O=C(c1ccc(Cl)nc1)c1cccs1	none (no result: KCNK3 block)
COc1ccc2nc(N=Nc3ccc(O)c4ccccc34)sc2c1	hERG protect 10.9, KCNQ1 act 18
Cc1c(Cl)ccc2c(C(O)CBr)cc(-c3ccccc3)nc12 (stereo unspecified)	none (no result: hERG protect, Kir21 block, KCNQ1 block, KCNQ1 act, KCNK9 block)
CSCC[C@H](NC(=O)[C@H]1N2C(=O)c3ccccc3C2SC1(C)C)C(=O)NCc1ccncc1 (stereo partly specified)	none
CN(c1ccccc1C(=O)N1CCN(c2ccccc2F)CC1)S(=O)(=O)c1ccccc1	none
COc1ccc(C(=O)NNC(=S)NC(=O)c2ccc(Cl)cc2)cc1	none
CN(C(=O)c1cccc(NC(=O)C2CCN(C(=O)OC(C)(C)C)CC2)c1)C1CCCCC1	none (no result: hERG protect, Kir21 block, KCNQ1 block, KCNQ1 act, KCNK9 block)
COc1ccc2ccc(OCC(=O)Nc3cc(C)on3)cc2c1	none (no result: hERG protect, Kir21 block, KCNQ1 block, KCNQ1 act, KCNK9 block)
CN(C)CCN(Cc1cccs1)S(=O)(=O)c1csc(C(N)=O)c1	none
COc1ccc(OC)c(C2C3CN(C(C)C)CC=C3C(C#N)=C(N)C2(C#N)C#N)c1 (stereo unspecified)	KCNQ1 block 6
Cc1nc(N2CCN(Cc3ccccc3)CC2)c(C#N)c2c1COC(C)(C)C2	Kir21 block -7.5
O=C1c2cc([N+](=O)[O-])ccc2-c2cc(Br)c(N=C(NO)C(F)(F)F)cc21	KCNK3 block -9.5 (no result: hERG protect, Kir21 block, KCNQ1 block, KCNQ1 act, KCNK9 block)
CN(C)C(=O)CCCCCCCCC(=O)N(C)C	none
CC1(CCc2ccccc2)NC(=S)N(c2ccc(Cl)cc2)N1 (stereo unspecified)	none
Cc1[nH][nH]c(=O)c1C(c1ccc(-c2ccc(C(=O)O)cc2)o1)c1c(C)[nH][nH]c1=O	none (no result: hERG protect, Kir21 block, KCNQ1 block, KCNQ1 act, KCNK9 block)
COC(=O)c1cc(CSC(=N)N)ccc1OCCC(C)C	Kir21 block -9.5
CS(=O)(=O)N(CC(=O)NC1CCCC1)C1CCCCC1	hERG protect 6.5
CC(Sc1ccc(Cl)cc1)C(=O)NNC(=O)c1ccccc1O (stereo unspecified)	KCNQ1 block 6
CC(=O)c1ccc(OCCCCOc2ccc(C(C)=O)cc2)cc1	none
CCC(=O)OCCNc1cc(Sc2nccn2C)c2nonc2c1[N+](=O)[O-]	KCNQ1 block 7

Source: PubChem BioAssay
